Results from different studies.
Each line is one published result; the experiments were not run side by side.
Target: Casein kinase I isoform gamma-2 (CSNK1G2, Homo sapiens, UniProt P78368)

CN(C)c1ncc(F)c(-c2cnn3ncccc23)n1 — remaining binding (binding; 1 µM): 90%
CN([C@@H]1CCc2c(CC(=O)O)c3cc(S(C)(=O)=O)ccc3n2C1)S(=O)(=O)c1ccc(F)cc1 — remaining binding (cell-free assay, competition with immobilised ligand; 1 µM): 100%
Cc1cnc(Nc2ccc(C(=O)N3CCC(N4CCCC4)CC3)cc2)nc1-c1cc2ccccc2s1 — remaining binding (binding, competition with immobilised ligand; 1 µM): 100%
N#Cc1ccccc1CSc1nnc2c(n1)[nH]c1ccccc12 — remaining binding (binding, competition with immobilised ligand; 10 µM): 81%
C[C@H]1CCN(c2nccc(-c3cnn4ncccc34)n2)C1 — remaining binding (binding; 1 µM): 64%
CC(C)(C)c1ccc(-c2nc(CBr)nn2-c2cccc(O)c2)cc1 — remaining binding (cell-free assay, competition with immobilised ligand; 10 µM): 93%
O=C(c1ccc(Nc2nccc(-c3cc4ccccc4s3)n2)cc1)N1CCC(N2CCCC2)CC1 — remaining binding (binding, competition with immobilised ligand; 1 µM): 94%
O=C(Nc1c[nH]nc1C(=O)NC1CCNCC1)c1cc(F)cc(F)c1 — remaining binding (binding, competition with immobilised ligand; 1 µM): 100%
O=C(NCCCN1CCOCC1)c1ccc(Nc2ncc(Cl)c(-c3ccc(Cl)s3)n2)cc1 — remaining binding (binding, competition with immobilised ligand; 1 µM): 100%
O=C(N1CCS(=O)(=O)CC1)N1C[C@H](c2ccc(OC(F)(F)F)cc2)C[C@H](c2nc(C3CC3)no2)C1 — remaining binding (cell-free assay, competition with immobilised ligand; 1 µM): 89%
c1cnn2ncc(-c3ccnc(N4CCC45COC5)n3)c2c1 — remaining binding (binding; 1 µM): 77%
CC1=C(C#N)C(c2ccc3c(c2)c(NC(=O)c2ccccc2C)nn3C)C(C#N)=C(C)N1 — remaining binding (cell-free assay, competition with immobilised ligand; 1 µM): 95%
CCN1CCN(Cc2ccc(C(=O)Nc3ccc(C)c(Oc4ccc5c(c4)CC(=O)N5)c3)cc2C(F)(F)F)CC1 — remaining binding (binding, competition with immobilised ligand; 1 µM): 100%
Cn1cc(Cl)c2c(Oc3c(F)cc(Nc4cc(Cl)nc(N)n4)cc3F)ccnc21 — remaining binding (cell-free assay, competition with immobilised ligand; 0.1 µM): 83%
CN(C)c1nccc(-c2cnc3ncccn23)n1 — remaining binding (binding; 1 µM): 89%
CNCc1ccccc1-c1csc([C@@H](C)Nc2nc(C)nc3cc(OC)c(OC)cc23)c1 — remaining binding (cell-free assay, competition with immobilised ligand; 1 µM): 98%
F[C@@H]1CCN(c2nccc(-c3cnn4ncccc34)n2)C1 — remaining binding (binding; 1 µM): 74%
CN([C@@H]1CCc2c(CC(=O)O)c3ccccc3n2C1)S(=O)(=O)c1ccc(F)cc1 — remaining binding (cell-free assay, competition with immobilised ligand; 1 µM): 100%
Nc1ncc2c(n1)-c1c([nH]c3ccc(C#CC4CC4)cc13)CCCC2 — remaining binding (binding, competition with immobilised ligand; 1 µM): 100%
N[C@@H]1CCN(c2nccc(-c3cnn4ncccc34)n2)C1 — remaining binding (binding; 1 µM): 82%
COc1cnc(Nc2cccc(S(N)(=O)=O)c2)nc1N1CCN(c2ccccc2)C(=O)C1 — remaining binding (binding, competition with immobilised ligand; 1 µM): 96%
